MPTP inh = mitochondrial permeability transition pore inhibitors, primary screen, biochemical, isolated mouse mitochondria, absorbance; Ca2+ swelling absorbance, 30 min; 1.4% of 360,000 active; inhibition, % at 10 µM;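 active = inhibition of 50% or more, scaled per plate between neutral and stimulator controls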
aDG glyco act = activators of alpha-DG glycosylation, primary screen, uHTS, Pro5-aDG cells, AlphaScreen; 0.22% of 360,000 active; alpha-DG glycosylation AlphaScreen (IIH6); 0% Pro5, 100% B10-LARGE cell signal; activation, % at 10 µM;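 active = activation of at least 8% versus controls, or a plate z-score of at least 8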;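 note: Pro5 are CHO cells carrying HIG-tagged alpha-DG that lacks glycosylation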
GRIN3A LBD mod = binders of NR3A ligand-binding domain, primary screen, biophysical, differential scanning fluorimetry, uHTS; Glutamate receptor ionotropic, NMDA 3A (GRIN3A) ligand-binding domain; NR3A LBD differential scanning fluorimetry, Tm shift; 0% = protein alone, 100% = glycine-bound protein; Tm shift relative to glycine control, % at 25 µM; 2.5% of 340,000 active;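 active = melting temperature shift of at least 10% of the positive control shift, at one fixed dose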
procasp3 activ = activators of human procaspase-3 D3A mutant, primary screen, biochemical, absorbance, PC-3 D3A mutant, single concentration. Caspase-3 (Homo sapiens), P42574. recombinant procaspase-3 D3A, Ac-DEVD-pNA absorbance 405 nm. activation, % at 8.5 µM. 0.11% of 330,000 active. AID 463141, 2010;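 active = activation above the mean of all tested compounds plus 3 SD, cut at about 21% in these data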
Target sequence (P42574 whole entry D9A/D28A/D175A): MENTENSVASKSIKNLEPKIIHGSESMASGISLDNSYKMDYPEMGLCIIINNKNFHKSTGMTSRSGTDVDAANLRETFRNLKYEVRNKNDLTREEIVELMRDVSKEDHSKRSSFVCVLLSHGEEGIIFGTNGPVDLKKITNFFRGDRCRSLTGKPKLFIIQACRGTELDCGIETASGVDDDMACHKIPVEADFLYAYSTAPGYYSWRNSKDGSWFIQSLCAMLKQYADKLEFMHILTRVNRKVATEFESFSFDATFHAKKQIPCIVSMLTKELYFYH
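Test system: Procaspase-3 D3A mutant, all three cleavage aspartates alanine | Dosing: Single dose, 8.5 µM nominal compound, 0.8% DMSO | Schedule: 1 h preincubation, 2 h reaction | Technique: 405 nm absorbance of p-nitroaniline, reads at 0 and 120 min | Repeats: One well per compound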
procasp7 counter = procaspase-7 activators, primary screen, counter-screen for procaspase-3 activator project, biochemical, absorbance, HTS, human | activation, % at 8.5 µM | 0.093% of 330,000 active | Caspase-7 (Homo sapiens), P55210 | recombinant procaspase-7, Ac-DEVD-pNA absorbance 405 nm; D23A/D198A/D206A triple mutant, cannot self-cleave; scale: DMSO 0, 5 µM enzyme 100;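 active = percent activation above the screen-wide mean plus 3 SD, cut at about 25% in these data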
Target sequence (P55210 whole entry D23A/D198A/D206A): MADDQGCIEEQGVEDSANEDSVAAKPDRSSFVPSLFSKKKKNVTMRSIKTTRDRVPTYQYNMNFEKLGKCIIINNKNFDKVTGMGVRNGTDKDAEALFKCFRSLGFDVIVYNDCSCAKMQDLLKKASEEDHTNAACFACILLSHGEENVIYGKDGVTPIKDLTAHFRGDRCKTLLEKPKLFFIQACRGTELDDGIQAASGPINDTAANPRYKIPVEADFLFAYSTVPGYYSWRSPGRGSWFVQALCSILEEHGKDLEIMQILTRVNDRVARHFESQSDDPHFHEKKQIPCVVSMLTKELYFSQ
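Assay system – Uncleavable procaspase-7 mutant enzyme · Quantity – 2 µM procaspase-7 mutant as dispensed · Times – 1 h preincubation, 2 h reaction · Dosing – single nominal 8.5 µM compound dose, 0.8% DMSO final · Buffer or medium – Zinc-free 50 mM HEPES buffer, pH 7.4, with NaCl and Triton X-100 · Detection – Epi-absorbance of released pNA at 405 nm, two timepoints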
Large screens that a line does not name were inactive. Shown are actives, neighbours in structure and some others; about 3.7% of the full set was active somewhere.

COc1cccc(CNC(=O)[C@@H]2CCCN2C(=O)[C@@H]2CCCN2C(=O)OC(C)(C)C)c1	none (no result: GRIN3A LBD mod, procasp3 activ, procasp7 counter)
N#CC1CC(c2ccc([N+](=O)[O-])cc2)=NN1c1ccc([N+](=O)[O-])cc1 (stereo unspecified)	GRIN3A LBD mod 19.6
CCOc1ccc(N(CC(=O)Nc2cccnc2)S(=O)(=O)c2ccc(C)cc2)cc1	GRIN3A LBD mod 16
N#CCC(=O)Nc1ccc(C(=O)NNC(=S)NC2CCCCC2)cc1	GRIN3A LBD mod 29.2
CSCC[C@H](NC(=O)c1cccc([N+](=O)[O-])c1C)c1nc2ccccc2[nH]1	none
C=C(C)COc1ccc(-c2n[nH]c(C)c2-c2ccc(OC)cc2)c(O)c1	GRIN3A LBD mod 12
C#CC(C)OCC1CNC(=S)O1 (stereo unspecified)	none (no result: GRIN3A LBD mod, procasp3 activ, procasp7 counter)
N#CCCN(CCC#N)S(=O)(=O)c1ccc(C(=O)Nc2nc(-c3ccccc3)c(C(=O)c3ccccc3)s2)cc1	GRIN3A LBD mod 11.7
CCC(=O)Nc1cccc(C(=O)/C=C/c2cc(Br)ccc2OC)c1	none
Cc1ccccc1NC(=O)CNC(=O)c1ccc(C(F)(F)F)cc1	none
CCNC(=O)C1(C)CCN(C(=O)c2cccc(Cl)c2)C1 (stereo unspecified)	none (no result: GRIN3A LBD mod, procasp3 activ, procasp7 counter)
O=C(N/N=C/c1cc(Br)cc([N+](=O)[O-])c1O)c1ccc(NC(=O)c2ccc(F)cc2)cc1	GRIN3A LBD mod 18
CCOc1ccc(NC(=O)NC2CCCc3ccccc32)cc1 (stereo unspecified)	none
Cc1ccc(-c2cc(C(=O)Nc3ccc(S(=O)(=O)Nc4nccs4)cc3)c3ccccc3n2)c(C)c1	GRIN3A LBD mod 15
CSc1ccc(/C=C/C(=O)c2ccc(O)cc2)cc1	GRIN3A LBD mod 11
O=C(Nc1cc(Sc2ccccn2)cc([N+](=O)[O-])c1)c1ccc([N+](=O)[O-])cc1	none
CC(C)c1ccc(Nc2n[nH]c(=S)s2)cc1	none (no result: GRIN3A LBD mod, procasp3 activ, procasp7 counter)
Cc1ccc(C(=O)O)cc1NC(=S)NC(=O)c1ccc(COc2ccccc2)cc1	none
Cc1cc(=O)[nH]c(SCC(=O)Nc2ncc(S(=O)(=O)c3ccc([N+](=O)[O-])cc3)s2)n1	none
O=c1cc(-c2ccc(O)cc2)oc2c(-c3c(O)cc(O)c4c(=O)cc(-c5ccc(O)cc5)oc34)c(O)cc(O)c12	GRIN3A LBD mod 21.4
CC(=O)Nc1ccc(NC(=O)c2ccc(NS(=O)(=O)c3cccc4cccnc34)cc2)cc1	GRIN3A LBD mod 18.5
Cc1ccccc1C(=O)Nc1ccc(C(=O)N/N=C/c2ccc(F)cc2)cc1	GRIN3A LBD mod 26
CN1CCN(CCNC(=O)c2ccc3nc(-c4ccc(F)cc4)c(-c4ccc(F)cc4)nc3c2)CC1	aDG glyco act 8.0
COc1cccc(/C=N/Nc2nc(Nc3ccc([N+](=O)[O-])cc3)nc(N3CCCC3)n2)c1O	GRIN3A LBD mod 23
Cc1cccc(-c2ccc3ncnc(NCc4cccnc4)c3c2)c1	none
CCN1C[C@@H]2[C@@H]3C(=O)N(Cc4ccccc4)C(=O)[C@@H]3[C@](C)(C1=O)N2C(=O)c1ccc(Cl)cc1	none (no result: procasp3 activ, procasp7 counter)
COc1ccc(-c2c(-c3cc(OC)cc(OC)c3)sc3ccc(OC)cc23)cc1	GRIN3A LBD mod 13
Cc1ccc(C(=O)Nc2ccc(NC(=O)c3cccs3)cc2)cc1[N+](=O)[O-]	GRIN3A LBD mod 29
Cc1cc(NC(=O)COC(=O)C2CC(=O)N(c3ccc(C)c(Cl)c3)C2)no1 (stereo unspecified)	GRIN3A LBD mod 21
Nc1[nH]c(=O)[nH]c(=O)c1N=Nc1cccc(Cl)c1	GRIN3A LBD mod 16
O=C(NCCc1c[nH]c2ccccc12)c1ccccc1	GRIN3A LBD mod 13
Cc1ccc(NC(=O)c2cccs2)cc1[N+](=O)[O-]	none
CC(C)=CC(=O)Nc1ccc(OCc2ccccc2)cc1	GRIN3A LBD mod 28
Clc1ccc2c(NCc3ccccn3)ccnc2c1	none
CN(C)CCNC=C(C(=O)Nc1ccc(Cl)cc1Cl)C(=O)Nc1ccc(Cl)cc1Cl	GRIN3A LBD mod 12.9
CCN(CC)CCN1CCN(c2cncc(-c3ccc4ccccc4c3)n2)CC1	none (no result: GRIN3A LBD mod, procasp3 activ, procasp7 counter)
c1ccc2[nH]c(-c3cnco3)cc2c1	GRIN3A LBD mod 11
CCOC(=O)CNC(=O)N1CCCC(Cc2ccccc2)(C(=O)OCC)C1 (stereo unspecified)	none
COc1ccc(NC(=O)COc2ccc(C)cc2)c([N+](=O)[O-])c1	GRIN3A LBD mod 13 (no result: MPTP inh, aDG glyco act)
CCCCOc1ccc(OCCCC)c2c1NC1(N2)C(=O)N(C(C)=O)c2ccccc21	GRIN3A LBD mod 13.1
O=C(CCl)Nc1ncc(S(=O)(=O)c2ccc([N+](=O)[O-])cc2)s1	none
CCCCCCCCCCOC(=O)Cn1c(COc2ccc(Cl)cc2)[n+](C)c2ccccc21	GRIN3A LBD mod 20.7
O=C(Cc1cccs1)Nc1nc2c(ccc3ccccc32)s1	GRIN3A LBD mod 11
Oc1ccc(C[C@H]2CNC(=S)N2CC2CCCN2C[C@H](Cc2ccc(O)cc2)N2C[C@H](Cc3ccc(O)cc3)N(CC3CCCCC3)C2=S)cc1 (stereo partly specified)	GRIN3A LBD mod 19 (no result: procasp3 activ, procasp7 counter)
CC(=O)Nc1ccc(NC(=O)CCC(=O)OCC(=O)c2ccc(C)c([N+](=O)[O-])c2)cc1	none
O=C(Nc1ccc2c(c1)oc1ccccc12)c1ccc2c(c1)OCO2	GRIN3A LBD mod 25
O=C(NCCN1CCCC1)C1CC(=O)N(C2CCCCC2)C1 (stereo unspecified)	GRIN3A LBD mod 19.5
CC(C)(CC1(C)NC(=O)NC1=O)OCc1ccccc1 (stereo unspecified)	none (no result: procasp3 activ, procasp7 counter)
CC(C)CC(=O)Nc1ccc(F)c(Cl)c1	none
O=C(COc1ccc(-c2nnco2)cc1)Nc1c(Cl)cccc1C(F)(F)F	none
COc1ccccc1Cn1c(C)nc2ccccc21	none
Cc1ccc(CN(C)C(=O)c2ccc(S(=O)(=O)N(C)c3ccccc3)cc2)o1	GRIN3A LBD mod 22 (no result: procasp3 activ, procasp7 counter)
O=C(N/N=C/c1ccccc1)c1ccc(NC(=O)c2ccc(F)cc2)cc1	GRIN3A LBD mod 33
CCOc1ccc(N2C(=O)C(C)CNC2=S)cc1 (stereo unspecified)	none (no result: procasp3 activ, procasp7 counter)

High-throughput results (PubChem BioAssay)
